Several values for one entry are separate records, joined by “and”; a condition that tells them apart may be missing. Identical values can stand only once. Activity calls are given as the source filed them. The rule behind the calls is not given here.
Tests used:
[1] = Binding affinity to lysine in aqueous solution assessed as change in enthalpy at 1 mM by isothermal titration calorimetry
Outline: (§1)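 ITC at 298 K: sample cell filled with one partner at 1 mM, titrant at 15 mM in syringe, computer-automated injections. Blank titrations into plain solvent subtracted to remove heats of dilution. Data fitted to a 1:1 (one-site) binding model to give K, ΔH and ΔS.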

[2] = Binding affinity to histidine in aqueous solution assessed as change in enthalpy at 1 mM by isothermal titration calorimetry; outline: as §1
[3] = molecular target: T1, Alpha-crystallin A chain (Homo sapiens) (UniProt P02489); assay: Binding affinity to alphaA (66 to 80 residues) crystallin peptide in aqueous solution assessed as gibbs free energy change at 1 mM by isothermal titration calorimetry; outline: as §1
T1 sequence (whole entry): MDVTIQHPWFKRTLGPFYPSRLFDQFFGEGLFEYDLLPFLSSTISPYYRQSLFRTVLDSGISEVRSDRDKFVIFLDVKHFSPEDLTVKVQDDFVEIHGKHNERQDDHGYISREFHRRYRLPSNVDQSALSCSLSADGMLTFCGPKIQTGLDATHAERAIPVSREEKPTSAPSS

[4] = molecular target: T1, Alpha-crystallin A chain (Homo sapiens); assay: Inhibition of alphaA (66 to 80 residues) crystallin peptide aggregation assessed as decrease in peptide-receptor complex and measured after 72 hrs by ESI-MS analysis
Outline: (§2)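 Peptide and host (10 mM aqueous stocks) were mixed in equal parts to 5 mM each. Mixtures were diluted in ESI buffer (50% methanol, 49% water, 1% acetic acid) and analysed by positive-mode ESI-MS, either within 2 h of mixing or after incubation for 72+ h at 37 °C followed by 100-fold dilution.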

[5] = Binding affinity to lysine in deuterium oxide solution assessed as change in complexation induced chemical shift at 2 mM by 1H NMR analysis
[6] = Binding affinity to lysine in aqueous solution assessed as gibbs free energy change at 1 mM by isothermal titration calorimetry; outline: as §1
[7] = Binding affinity to arginine in deuterium oxide solution assessed as change in complexation induced chemical shift at 2 mM by 1H NMR analysis
[8] = molecular target: T1, Alpha-crystallin A chain (Homo sapiens); assay: Inhibition of alphaA (66 to 80 residues) crystallin peptide aggregation at peptide to ligand ratio of 0.2 to 5:1 incubated for 7 days by fluorescence aggregation assay; settings: time 7.0 day
Outline: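 5360 μM peptide in 10 mM Tris was mixed with receptor at 0.2:1 to 10:1 receptor:peptide ratios and incubated 7 days at 37 °C. Proteostat dye was added (1 μL per 10 μL sample) with positive/negative dye controls. Fluorescence was read at 25 °C. Triplicates; percent inhibition plotted vs log[concentration] to derive IC50.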

[9] = Binding affinity to arginine in aqueous solution assessed as change in entropy at 1 mM by isothermal titration calorimetry
Outline: (§3)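 ITC at 298 K. The sample cell holds one partner at 1 mM and the syringe holds titrant at 15 mM, added by automated injections. Titrations were run in water and in 10 mM Tris buffer pH 7.4. Blank titrations into plain solvent were subtracted to correct for heats of dilution. The data were fitted to a 1:1 (one-site) binding model to give K, ΔH and ΔS.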

[10] = Binding affinity to histidine in aqueous solution assessed as change in entropy at 1 mM by isothermal titration calorimetry; outline: as §3
[11] = molecular target: T1, Alpha-crystallin A chain (Homo sapiens); assay: Inhibition of alphaA (66 to 80 residues) crystallin peptide aggregation assessed as decrease in peptide-receptor complex and measured upto 2 hrs by ESI-MS analysis; outline: as §2
[12] = Binding affinity to arginine in aqueous solution assessed as change in enthalpy at 1 mM by isothermal titration calorimetry; outline: as §1
[13] = Binding affinity to arginine in aqueous solution assessed as association constant at 1 mM by isothermal titration calorimetry; outline: as §1
[14] = Binding affinity to lysine in aqueous solution assessed as change in entropy at 1 mM by isothermal titration calorimetry; outline: as §3
[15] = molecular target: T1, Alpha-crystallin A chain (Homo sapiens); assay: Binding affinity to alphaA (66 to 80 residues) crystallin peptide in aqueous solution assessed as change in entropy at 1 mM by isothermal titration calorimetry; outline: as §1
[16] = Binding affinity to aspartic acid in deuterium oxide solution assessed as change in complexation induced chemical shift at 2 mM by 1H NMR analysis
[17] = Binding affinity to lysine in aqueous solution assessed as association constant at 1 mM by isothermal titration calorimetry; outline: as §1
[18] = Binding affinity to histidine in aqueous solution assessed as association constant at 1 mM by isothermal titration calorimetry; outline: as §1
[19] = molecular target: T1, Alpha-crystallin A chain (Homo sapiens); assay: Binding affinity to alphaA (66 to 80 residues) crystallin peptide in aqueous solution assessed as change in enthalpy at 1 mM by isothermal titration calorimetry; outline: as §1
[20] = molecular target: T1, Alpha-crystallin A chain (Homo sapiens); assay: Binding affinity to alphaA (66 to 80 residues) crystallin peptide in aqueous solution assessed as association constant at 1 mM by isothermal titration calorimetry; outline: as §1
[21] = Binding affinity to arginine in aqueous solution assessed as gibbs free energy change at 1 mM by isothermal titration calorimetry; outline: as §1
[22] = Binding affinity to histidine in deuterium oxide solution assessed as change in complexation induced chemical shift at 2 mM by 1H NMR analysis
[23] = molecular target: T1, Alpha-crystallin A chain (Homo sapiens); assay: Inhibition of alphaA (66 to 80 residues) crystallin peptide aggregation assessed as amorphous small protein aggregates at 1:1 peptide to ligand ratio incubated for 7 days by transmission electron microscopy; settings: time 7.0 day
Outline: (§4)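 Peptide incubated with receptor at 1:1 or 5:1 ratio for 7 days at 37 °C. A 10 μL aliquot taken on day 7 was loaded onto Formvar-carbon coated 200 mesh nickel grids and allowed to absorb for 2 h. Grids were washed three times with deionized water and blotted dry. Peptide-alone control; duplicate grids per sample; imaged by TEM.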

[24] = Binding affinity to histidine in aqueous solution assessed as gibbs free energy change at 1 mM by isothermal titration calorimetry; outline: as §1
[25] = molecular target: T1, Alpha-crystallin A chain (Homo sapiens); assay: Inhibition of alphaA (66 to 80 residues) crystallin peptide aggregation assessed as decrease in average diameter size distribution at 1:1 peptide to ligand ratio incubated for 7 days by dynamic light scattering (Rvb=12000+/-1500 nm); settings: time 7.0 day
[26] = molecular target: T1, Alpha-crystallin A chain (Homo sapiens); assay: Inhibition of alphaA (66 to 80 residues) crystallin peptide aggregation assessed decrease in large fibrillar aggregation at 1:1 peptide to ligand ratio incubated for 7 days by transmission electron microscopy; settings: time 7.0 day; outline: as §4
[27] = Binding affinity to aspartic acid in aqueous solution assessed as change in entropy at 1 mM by isothermal titration calorimetry; outline: as §3
[28] = Binding affinity to aspartic acid in aqueous solution assessed as gibbs free energy change at 1 mM by isothermal titration calorimetry; outline: as §1
[29] = Binding affinity to aspartic acid in aqueous solution assessed as association constant at 1 mM by isothermal titration calorimetry; outline: as §1
[30] = Binding affinity to aspartic acid in aqueous solution assessed as change in enthalpy at 1 mM by isothermal titration calorimetry; outline: as §1

| Compound | deltaH [1] [kcal/mol] | deltaH [2] [kcal/mol] | deltaG [3] | inhibition [4] | Activity [5] | deltaG [6] | Activity [7] | inhibition [8] | TdeltaS [10] [kcal/mol] | inhibition [11] | TdeltaS [15] [kcal/mol] | Activity [16] | Ka [18] | deltaH [19] [kcal/mol] | Ka [20] | Activity [22] | inhibition [23] | deltaG [24] | Activity [25] [nm] | inhibition [26] | also measured |
| --- | --- | --- | --- | --- | --- | --- | --- | --- | --- | --- | --- | --- | --- | --- | --- | --- | --- | --- | --- | --- | --- |
| CCCc1cc(C(CC)c2cc(C(CC)c3cc(C(CC)c4ccc(O)c(CS(=O)(=O)O)c4O)c(O)c(CS(=O)(=O)O)c3O)c(O)c(CS(=O)(=O)O)c2O)c(O)c(CS(=O)(=O)O)c1O (centres undefined) | -12.1 | -2.59 | -8.37 kcal/mol | inactive | Active | -5.62 kcal/mol | Active | Dose-Dependent Effect | 6.91 | inactive | 0.092 | inactive | 2.94 10^3/M | -8.28 | 1360 10^3/M | inactive | Active | -9.5 kcal/mol and -9.51 kcal/mol | 1920 | Active | TdeltaS [9]: -10.4 kcal/mol; deltaH [12]: -15.7 kcal/mol; Ka [13]: 7.27 10^3/M; TdeltaS [14]: -6.45 kcal/mol; Ka [17]: 5.89 10^3/M; deltaG [21]: -5.27 kcal/mol and -5.28 kcal/mol |
| O=S(=O)(O)CCCc1cc(C(CCS(=O)(=O)O)c2cc(C(CCS(=O)(=O)O)c3cc(C(CCS(=O)(=O)O)c4ccc(O)cc4O)c(O)cc3O)c(O)cc2O)c(O)cc1O (centres undefined) | -6.74 | -1.05 | -7.61 kcal/mol and -7.6 kcal/mol | inactive | Active | -4.98 kcal/mol and -4.97 kcal/mol | Active | Dose-Dependent Effect | 3.75 | inactive | 4.38 | inactive | 3.44 10^3/M | -3.23 | 380 10^3/M | inactive | Active | -4.8 kcal/mol | 3740 | Active | TdeltaS [9]: -10.2 kcal/mol; deltaH [12]: -15.2 kcal/mol; Ka [13]: 3.64 10^3/M; TdeltaS [14]: -1.76 kcal/mol; Ka [17]: 4.45 10^3/M; deltaG [21]: -4.9 kcal/mol |
| OCCCCc1cc(C(CCCO)c2cc(C(CCCO)c3cc(C(CCCO)c4ccc(O)c(CNCc5ccccc5)c4O)c(O)c(CNCc4ccccc4)c3O)c(O)c(CNCc3ccccc3)c2O)c(O)c(CNCc2ccccc2)c1O (centres undefined) |  | -7.53 | -4.59 kcal/mol | Active | Active |  | Active | Dose-Dependent Effect | -1.84 | Active | 9.48 | Active | 14.9 10^3/M | 4.89 | 2.4 10^3/M | Active | Active | -5.69 kcal/mol | 202 | Active | TdeltaS [27]: 2.9 kcal/mol; deltaG [28]: -3.9 kcal/mol; Ka [29]: 7.3 10^3/M; deltaH [30]: -1 kcal/mol |

Source: ChEMBL document CHEMBL5223067, “Functionalized resorcinarenes effectively disrupt the aggregation of αA66-80 crystallin peptide related to cataracts” (RSC Med Chem, 2021)
